Results on one molecule are retold here after paper PMC8724909 (Molecular Systems Design & Engineering, 2021).

Series [1] deals with Galleria mellonella larvae. The series is described as follows: Toxicity in Galleria mellonella larvae. It counts as in vivo. The note with it: uninfected larvae injected with 10, 25, 50, 100 and 200 mg per body weight kg. The procedure, abridged: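 Age- and weight-defined larvae, stored at 15 °C without food, were used uninfected. Groups of 10 larvae received hemocoel injections of test compound or nalidixic acid at 10, 25, 50, 100 and 200 mg/kg body weight, given with a 10 μl syringe.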

In series [2] the test system is E. coli CFT073 nalidixic acid resistant line. The series is described as follows: Galleria mellonella infection model, survival. Format: in vivo. Particulars: nalidixic acid at 50 mg per body weight kg; 48 h. The procedure, abridged:
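Nalidixic acid-resistant strain was grown overnight in Mueller-Hinton II broth and washed twice in PBS. Larvae got 10^7 CFU in 10 μl PBS into the hemocoel via the first left proleg, then treatment via the second right proleg. Monotherapy doses were 10–100 mg/kg. Controls were PBS-only and untreated infected larvae. Larvae were kept at 37 °C for 48 h, with survival scored every 6 h.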

`CCn1cc(C(=O)O)c(=O)c2ccc(C)nc21` [Nalidixic acid, nalidixic acid]: in series [1], the toxicity in larvae result is “no toxicity”. Further, the “improvement of survival of infected larvae, monotherapy” value in series [2] was “approximately 25%”.
